As a reminder, the EC50 is the concentration needed to bring the measured effect to its halfway point.

For one test, the target named is T1, Bile acid receptor (Homo sapiens, UniProt Q96RI1).
T1 sequence (Q96RI1 whole entry): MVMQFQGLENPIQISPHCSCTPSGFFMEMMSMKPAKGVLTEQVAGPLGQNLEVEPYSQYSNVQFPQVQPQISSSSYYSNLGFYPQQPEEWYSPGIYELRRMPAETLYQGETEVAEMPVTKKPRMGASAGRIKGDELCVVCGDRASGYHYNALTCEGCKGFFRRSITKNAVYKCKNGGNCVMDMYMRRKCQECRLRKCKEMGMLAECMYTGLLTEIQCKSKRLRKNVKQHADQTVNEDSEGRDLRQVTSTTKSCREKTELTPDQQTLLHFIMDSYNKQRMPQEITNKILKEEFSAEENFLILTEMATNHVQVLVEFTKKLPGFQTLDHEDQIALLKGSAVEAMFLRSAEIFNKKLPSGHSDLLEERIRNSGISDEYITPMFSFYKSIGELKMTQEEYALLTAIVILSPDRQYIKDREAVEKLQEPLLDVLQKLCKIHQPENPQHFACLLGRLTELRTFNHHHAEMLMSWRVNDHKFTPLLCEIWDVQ
The test is described as follows: Agonist activity at human GST-tagged FXR ligand binding domain assessed as recruitment of Src-1 peptide […] by AlphaScreen assay.

Test [1] deals with T2, Bile acid receptor (Homo sapiens) (UniProt Q96RI1).
T2 sequence (whole entry): T1 sequence (Q96RI1 whole entry)
Description: Agonist activity at human GST-tagged FXR ligand binding domain assessed as recruitment of Src-1 peptide […] by AlphaScreen assay relative to 10 uM of CDCA. A general note: Alpha assays give light when donor and acceptor beads are brought close together.

For test [2], the target named is T2, Bile acid receptor (Homo sapiens). Description: Induction of FXR-mediated down-regulation of Cyp7alpha1 gene in human HepG2 cells after 18 hrs by qRT-PCR analysis. It is filed as cell-based. An outline of the steps: (§1)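 HepG2 cells were stimulated for 18 h with increasing compound concentrations. Total RNA was random reverse-transcribed, and 10 ng template was run in SYBR Green real-time PCR with 0.3 μM of each primer. Cycling was 95 °C 3 min, then 45 cycles of 95 °C 10 s and 60 °C 30 s, in triplicate. Expression is given as ΔCT against an endogenous control, and relative expression as ΔΔCT.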
A general note: Real-time PCR tracks product formation cycle by cycle.

Test [3] has the same target. Description: Induction of FXR-mediated upregulation of Ostbeta gene in human HepG2 cells after 18 hrs by qRT-PCR analysis relative to obeticholic acid. The class given is cell-based. In outline: as §1
The target is the same in test [4]. Description: Induction of FXR-mediated upregulation of Bsep gene in human HepG2 cells after 18 hrs by qRT-PCR analysis. It is filed as cell-based. In outline: as §1

Active and inactive are the calls of the source. The rule behind the calls is not given here.

Turning to `COc1ccc(C2SC(C)C(=O)Nc3c2c(C)nn3-c2ccccc2C)c(OC)c1` (configuration not stated), the EC50 at Bile acid receptor (read-out: EC50) was 10500 nM. The Efficacy in test [1] worked out at 63%.

As to `Cc1nn(-c2ccccc2F)c2c1C(c1ccc(Oc3ccccc3)cc1)SC(C)C(=O)N2` (mixture of isomers), the EC50 on Bile acid receptor (read-out: EC50) amounted to 3900 nM. For the same compound, in test [1], the Efficacy is 72%.

As to `Cc1nn(-c2ccccc2Cl)c2c1C(c1ccc(Oc3ccccc3)cc1)SC(C)C(=O)N2` (mixture of isomers), the EC50 on Bile acid receptor (read-out: EC50) amounted to 2700 nM. In addition, the Efficacy in test [1] was determined as 57%.

As to `Cc1nn(-c2ccccc2Br)c2c1C(c1ccc(Oc3ccccc3)cc1)SC(C)C(=O)N2` (mixture of isomers), the EC50 at Bile acid receptor (read-out: EC50) stood at 1800 nM. The Efficacy in test [1] amounted to 84%.

In the case of `Cc1ccccc1-n1nc(C)c2c1NC(=O)[C@H](C)S[C@@H]2c1ccc(-c2ccccc2)cc1` (racemic), the EC50 on Bile acid receptor (read-out: EC50) worked out at 990 nM. Besides, the Efficacy in test [1] was determined as 24%.

As to `COc1ccccc1-c1ccc([C@H]2S[C@@H](C)C(=O)Nc3c2c(C)nn3-c2ccccc2C)cc1` (racemic), the EC50 on Bile acid receptor (read-out: EC50) came to 1100 nM. For the same compound, the Efficacy in test [1] amounted to 50%.

As to `COc1cccc(-c2ccc([C@H]3S[C@@H](C)C(=O)Nc4c3c(C)nn4-c3ccccc3C)cc2)c1` (racemic), the half-maximal effective concentration (EC50) on Bile acid receptor (read-out: EC50) came to 1800 nM. The Efficacy in test [1] came out at 41%.

On to `COc1ccc(-c2ccc([C@H]3S[C@@H](C)C(=O)Nc4c3c(C)nn4-c3ccccc3C)cc2)cc1` (racemic), for which, on Bile acid receptor (read-out: EC50), the EC50 is 1200 nM. Moreover, the Efficacy in test [1] was 38%.

`CCOc1cccc(-c2ccc([C@H]3S[C@@H](C)C(=O)Nc4c3c(C)nn4-c3ccccc3C)cc2)c1` (racemic): the EC50 on Bile acid receptor (read-out: EC50) stood at 3500 nM. In test [1], the Efficacy came out at 13%.

Turning to `COC(=O)c1cccc(-c2ccc([C@H]3S[C@@H](C)C(=O)Nc4c3c(C)nn4-c3ccccc3C)cc2)c1` (racemic), the EC50 result on Bile acid receptor is reported as “Not Active”.

Turning to `COC(=O)c1ccc(-c2ccc([C@H]3S[C@@H](C)C(=O)Nc4c3c(C)nn4-c3ccccc3C)cc2)cc1` (racemic), the EC50 result on Bile acid receptor is on record as “Not Active”.

On to `Cc1ccccc1-n1nc(C)c2c1NC(=O)[C@H](C)S[C@@H]2c1ccc(-c2ccco2)cc1` (racemic), for which the 50% effective concentration (EC50) at Bile acid receptor (read-out: EC50) was found to be 3600 nM. Besides, the Efficacy in test [1] was 32%.

`Cc1ccccc1-n1nc(C)c2c1NC(=O)[C@H](C)S[C@@H]2c1ccc(-c2ccoc2)cc1` (racemic): the half-maximal effective concentration (EC50) at Bile acid receptor (read-out: EC50) worked out at 3500 nM. Moreover, the Efficacy in test [1] is 40%.

Turning to `Cc1ccccc1-n1nc(C)c2c1NC(=O)[C@H](C)S[C@@H]2c1ccc(-c2cccc(C(=O)O)c2)cc1` (racemic), the EC50 entry on Bile acid receptor is “Not Active”.

`Cc1ccccc1-n1nc(C)c2c1NC(=O)[C@H](C)S[C@@H]2c1ccc(-c2ccc(C(=O)O)cc2)cc1` (racemic): the EC50 result at Bile acid receptor is on record as “Not Active”.

For the compound `Cc1ccccc1-n1nc(C)c2c1NC(=O)[C@H](C)S[C@@H]2c1ccc(/C=C/c2ccccc2)cc1` (racemic), on Bile acid receptor, the EC50 result is reported as “Not Active”.

In the case of `Cc1ccccc1-n1nc(C)c2c1NC(=O)[C@H](C)S[C@@H]2c1ccc(-c2cccs2)cc1` (racemic), at Bile acid receptor (read-out: EC50), the EC50 is 2600 nM. In test [1], the Efficacy was determined as 85%.

Regarding `Cc1ccccc1-n1nc(C)c2c1NC(=O)[C@H](C)S[C@@H]2c1ccc(-c2ccsc2)cc1` (racemic), the EC50 on Bile acid receptor (read-out: EC50) was determined as 1400 nM. In test [1], the Efficacy worked out at 68%.

Take `Cc1ccccc1-n1nc(C)c2c1NC(=O)[C@H](C)S[C@@H]2c1ccc(-c2cc3ccccc3o2)cc1` (racemic): the EC50 at Bile acid receptor (read-out: EC50) was found to be 1500 nM. In addition, the Efficacy in test [1] was found to be 17%.

Regarding `Cc1ccccc1-n1nc(C)c2c1NC(=O)[C@H](C)S[C@@H]2c1ccc(Oc2ccccc2)cc1` (racemic), at Bile acid receptor (read-out: EC50), the EC50 is 1300 nM. In addition, the Efficacy in test [1] is 118%.

`COc1ccccc1Oc1ccc([C@H]2S[C@@H](C)C(=O)Nc3c2c(C)nn3-c2ccccc2C)cc1` (racemic): in test [2], the Activity entry was “Dose-dependent effect”. The 50% effective concentration (EC50) on Bile acid receptor (read-out: EC50) is 1700 nM. For the same compound, the Efficacy in test [1] worked out at 240%. Besides, in test [3], the outcome was Active. In test [4], the result was inactive.

For the compound `COc1cccc(Oc2ccc([C@H]3S[C@@H](C)C(=O)Nc4c3c(C)nn4-c3ccccc3C)cc2)c1` (racemic), the EC50 on Bile acid receptor (read-out: EC50) was 1700 nM. For the same compound, the Efficacy in test [1] was determined as 120%.

As for `COc1ccc(Oc2ccc([C@H]3S[C@@H](C)C(=O)Nc4c3c(C)nn4-c3ccccc3C)cc2)cc1` (racemic), on Bile acid receptor (read-out: EC50), the EC50 was found to be 2200 nM. Further, the Efficacy in test [1] was found to be 70%.

Take `Cc1ccccc1-n1nc(C)c2c1NC(=O)[C@H](C)S[C@@H]2c1ccc(Oc2ccccc2C(=O)O)cc1` (racemic): on Bile acid receptor, the half-maximal effective concentration (EC50) entry is reported as “Not Active”.

For the compound `Cc1ccccc1-n1nc(C)c2c1NC(=O)[C@H](C)S[C@@H]2c1ccc(Oc2cccc(C(=O)O)c2)cc1` (racemic), the EC50 result on Bile acid receptor is recorded as “Not Active”.

`Cc1ccccc1-n1nc(C)c2c1NC(=O)[C@H](C)S[C@@H]2c1ccc(Oc2ccc(C(=O)O)cc2)cc1` (racemic): the EC50 entry at Bile acid receptor is “Not Active”.

Turning to `Cc1ccccc1-n1nc(C)c2c1NC(=O)[C@H](C)S[C@@H]2c1ccc(OCc2ccccc2)cc1` (racemic), the EC50 entry on Bile acid receptor is recorded as “Not Active”.

Take `COc1cc([C@H]2S[C@@H](C)C(=O)Nc3c2c(C)nn3-c2ccccc2C)ccc1Oc1ccccc1` (racemic): the EC50 on Bile acid receptor (read-out: EC50) was 1900 nM. Moreover, the Efficacy in test [1] worked out at 130%.

For `Cc1cccc(-n2nc(C)c3c2NC(=O)[C@H](C)S[C@@H]3c2ccc(Oc3ccccc3)cc2)c1` (racemic), the EC50 on Bile acid receptor (read-out: EC50) was 2400 nM. In addition, in test [1], the Efficacy was found to be 22%.

Regarding `Cc1ccc(-n2nc(C)c3c2NC(=O)[C@H](C)S[C@@H]3c2ccc(Oc3ccccc3)cc2)cc1` (racemic), the 50% effective concentration (EC50) on Bile acid receptor (read-out: EC50) came to 3400 nM. Besides, the Efficacy in test [1] is 11%.

Regarding `CCc1ccccc1-n1nc(C)c2c1NC(=O)[C@H](C)S[C@@H]2c1ccc(Oc2ccccc2)cc1` (racemic), the Activity entry in test [2] and in test [4] was “Dose-dependent effect” in each case. The EC50 on Bile acid receptor (read-out: EC50) is 1100 nM. The Efficacy in test [1] came out at 190%. Besides, the result in test [3] was Active.

For `CCCc1ccccc1-n1nc(C)c2c1NC(=O)[C@H](C)S[C@@H]2c1ccc(Oc2ccccc2)cc1` (racemic), in test [2], the Activity result is “Dose-dependent effect”. For the same compound, on Bile acid receptor (read-out: EC50), the EC50 came to 1100 nM. The Efficacy in test [1] stood at 240%. Further, in test [3], the result was Active. The result in test [4] was inactive.

With `Cc1nn(-c2ccccc2C(C)C)c2c1[C@@H](c1ccc(Oc3ccccc3)cc1)S[C@@H](C)C(=O)N2` (racemic), the EC50 on Bile acid receptor (read-out: EC50) is 1900 nM. Moreover, the Efficacy in test [1] was 174%.

As to `Cc1nn(-c2ccccc2C(F)(F)F)c2c1C(c1ccc(Oc3ccccc3)cc1)SC(C)C(=O)N2` (racemic), on Bile acid receptor (read-out: EC50), the EC50 worked out at 2000 nM. Besides, the Efficacy in test [1] was 50%.

Regarding `Cc1nn(-c2ccccc2I)c2c1C(c1ccc(Oc3ccccc3)cc1)SC(C)C(=O)N2` (racemic), on Bile acid receptor (read-out: EC50), the 50% effective concentration (EC50) turned out to be 1300 nM. Also, in test [1], the Efficacy was 130%.

`COc1ccccc1-n1nc(C)c2c1NC(=O)[C@H](C)S[C@@H]2c1ccc(Oc2ccccc2)cc1` (racemic): the EC50 on Bile acid receptor (read-out: EC50) amounted to 3300 nM. The Efficacy in test [1] is 37%.

Source of the values: ChEMBL document CHEMBL2034830, “Pyrazole[3,4-e][1,4]thiazepin-7-one derivatives as a novel class of Farnesoid X Receptor (FXR) agonists” (Bioorg Med Chem, 2012).
